Data: ChEMBL document CHEMBL4152234, “Aminobenzothiazole derivatives stabilize the thermolabile p53 cancer mutant Y220C and show anticancer activity in p53-Y220C cell lines” (Eur J Med Chem, 2018)

Legend:
[1] = test system: Cellular tumor antigen p53 (Homo sapiens), P04637 [Y220C]; experiment: Activation of p53 Y220C mutant in human NUGC3 cells assessed as change in GML mRNA level at 60 uM after 18 hrs by RT-PCR method relative to control; assay type: cell-based
In short: (§1)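 p53 signalling qPCR array covering 84 genes. Cells were exposed for 18 h, with 0.5% DMSO in both compound and control samples. Total RNA was extracted and purified. Fold-changes were calculated by ΔΔCt using β2-microglobulin (B2M) as the housekeeping gene. Two independent biological replicates were run per cell line.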

[2] = test system: Cellular tumor antigen p53 (Homo sapiens), P04637 [Y220C]; experiment: Activation of p53 Y220C mutant in human NUGC3 cells assessed as change in MDM2 mRNA level at 60 uM after 18 hrs by RT-PCR method relative to control; assay type: cell-based
In short: (§2)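 p53 signalling qPCR array covering 84 p53 pathway genes. Cells were exposed for 18 h, and compound and control wells both held 0.5% DMSO. Total RNA was extracted and purified. Fold-changes were calculated by the ΔΔCt method against the untreated sample, with β2-microglobulin (B2M) as the housekeeping gene. Each cell line was run in two independent biological replicates.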

[3] = test system: Cellular tumor antigen p53 (Homo sapiens), P04637 [Y220C]; experiment: Activation of p53 Y220C mutant in human NUGC3 cells assessed as change in BIRC5 mRNA level at 60 uM after 18 hrs by RT-PCR method relative to control; assay type: cell-based; in short: as §1
[4] = biological target: T1, Cellular tumor antigen p53 (Homo sapiens, UniProt P04637); experiment: Activation of p53 in human NUGC4 cells assessed as change in CCNB1 mRNA level at 60 uM after 18 hrs by RT-PCR method relative to control; assay type: cell-based; settings: read-out: FC
In short: (§3)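 p53 signaling qPCR array of 84 p53-pathway genes. Cells were treated in 6-well plates for 18 h with 0.5% DMSO in compound and control samples. Total RNA was extracted and fold-changes were obtained by the ΔΔCt method against untreated control, with β2-microglobulin (B2M) as housekeeping gene. Two independent biological replicates per cell line.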

[5] = test system: Cellular tumor antigen p53 (Homo sapiens), P04637 [Y220C]; experiment: Activation of p53 Y220C mutant in human NUGC3 cells assessed as change in TADA3 mRNA level at 60 uM after 18 hrs by RT-PCR method relative to control; assay type: cell-based; in short: as §2
[6] = Solubility of the compound in water; assay type: physicochemical; settings: buffer
[7] = test system: Cellular tumor antigen p53 (Homo sapiens), P04637 [Y220C]; experiment: Activation of p53 Y220C mutant in human NUGC3 cells assessed as change in PTEN mRNA level at 60 uM after 18 hrs by RT-PCR method relative to control; assay type: cell-based; in short: as §2
[8] = test system: Cellular tumor antigen p53 (Homo sapiens), P04637 [Y220C]; experiment: Activation of p53 Y220C mutant in human NUGC3 cells assessed as change in TNFRSF10D mRNA level at 60 uM after 18 hrs by RT-PCR method relative to control; assay type: cell-based; in short: as §2
[9] = biological target: T1, Cellular tumor antigen p53; experiment: Activation of p53 in human NUGC4 cells assessed as change in BRCA2 mRNA level at 60 uM after 18 hrs by RT-PCR method relative to control; assay type: cell-based; settings: read-out: FC; in short: as §3
[10] = biological target: T1, Cellular tumor antigen p53; experiment: Activation of p53 in human NUGC4 cells assessed as change in HDAC1 mRNA level at 60 uM after 18 hrs by RT-PCR method relative to control; assay type: cell-based; settings: read-out: FC; in short: as §3
[11] = biological target: T1, Cellular tumor antigen p53; experiment: Activation of p53 in human NUGC4 cells assessed as change in RB1 mRNA level at 60 uM after 18 hrs by RT-PCR method relative to control; assay type: cell-based; settings: read-out: FC
[12] = test system: Cellular tumor antigen p53 (Homo sapiens), P04637 [Y220C]; experiment: Activation of p53 Y220C mutant in human NUGC3 cells assessed as change in E2F1 mRNA level at 60 uM after 18 hrs by RT-PCR method relative to control; assay type: cell-based; in short: as §1
[13] = test system: Cellular tumor antigen p53 (Homo sapiens), P04637 [Y220C]; experiment: Activation of p53 Y220C mutant in human NUGC3 cells assessed as change in TSC1 mRNA level at 60 uM after 18 hrs by RT-PCR method relative to control; assay type: cell-based; in short: as §2
[14] = test system: Cellular tumor antigen p53 (Homo sapiens), P04637 [Y220C]; experiment: Activation of p53 Y220C mutant in human NUGC3 cells assessed as change in XRCC5 mRNA level at 60 uM after 18 hrs by RT-PCR method relative to control; assay type: cell-based; in short: as §2
[15] = test system: Cellular tumor antigen p53 (Homo sapiens), P04637 [Y220C]; experiment: Activation of p53 Y220C mutant in human NUGC3 cells assessed as change in SESN2 mRNA level at 60 uM after 18 hrs by RT-PCR method relative to control; assay type: cell-based; in short: as §2
[16] = test system: Cellular tumor antigen p53 (Homo sapiens), P04637 [Y220C]; experiment: Activation of p53 Y220C mutant in human NUGC3 cells assessed as change in MLH1 mRNA level at 60 uM after 18 hrs by RT-PCR method relative to control; assay type: cell-based; in short: as §2
[17] = test system: Cellular tumor antigen p53 (Homo sapiens), P04637 [Y220C]; experiment: Activation of p53 Y220C mutant in human NUGC3 cells assessed as change in BID mRNA level at 60 uM after 18 hrs by RT-PCR method relative to control; assay type: cell-based; in short: as §1
[18] = test system: Cellular tumor antigen p53 (Homo sapiens), P04637 [Y220C]; experiment: Activation of p53 Y220C mutant in human NUGC3 cells assessed as change in CASP9 mRNA level at 60 uM after 18 hrs by RT-PCR method relative to control; assay type: cell-based; in short: as §1
[19] = test system: Cellular tumor antigen p53 (Homo sapiens), P04637 [Y220C]; experiment: Activation of p53 Y220C mutant in human NUGC3 cells assessed as change in CCNH mRNA level at 60 uM after 18 hrs by RT-PCR method relative to control; assay type: cell-based; in short: as §1
[20] = biological target: T1, Cellular tumor antigen p53; experiment: Activation of p53 in human NUGC4 cells assessed as change in EI24 mRNA level at 60 uM after 18 hrs by RT-PCR method relative to control; assay type: cell-based; settings: read-out: FC; in short: as §3
[21] = biological target: T1, Cellular tumor antigen p53; experiment: Activation of p53 in human NUGC4 cells assessed as change in TNFRSF10B mRNA level at 60 uM after 18 hrs by RT-PCR method relative to control; assay type: cell-based; settings: read-out: FC
[22] = test system: Cellular tumor antigen p53 (Homo sapiens), P04637 [Y220C]; experiment: Activation of p53 Y220C mutant in human NUGC3 cells assessed as change in RPRM mRNA level at 60 uM after 18 hrs by RT-PCR method relative to control; assay type: cell-based; in short: as §2
[23] = test system: Cellular tumor antigen p53 (Homo sapiens), P04637 [Y220C]; experiment: Activation of p53 Y220C mutant in human NUGC3 cells assessed as change in CCNE1 mRNA level at 60 uM after 18 hrs by RT-PCR method relative to control; assay type: cell-based; in short: as §1
[24] = test system: Cellular tumor antigen p53 (Homo sapiens), P04637 [Y220C]; experiment: Activation of p53 Y220C mutant in human NUGC3 cells assessed as change in BTG2 mRNA level at 60 uM after 18 hrs by RT-PCR method relative to control; assay type: cell-based; in short: as §1
[25] = biological target: T1, Cellular tumor antigen p53; experiment: Activation of p53 in human NUGC4 cells assessed as change in FAS mRNA level at 60 uM after 18 hrs by RT-PCR method relative to control; assay type: cell-based; settings: read-out: FC; in short: as §3
[26] = biological target: T1, Cellular tumor antigen p53; experiment: Activation of p53 in human NUGC4 cells assessed as change in BIRC5 mRNA level at 60 uM after 18 hrs by RT-PCR method relative to control; assay type: cell-based; settings: read-out: FC; in short: as §2
[27] = biological target: T1, Cellular tumor antigen p53; experiment: Activation of p53 in human NUGC4 cells assessed as change in TP53 mRNA level at 60 uM after 18 hrs by RT-PCR method relative to control; assay type: cell-based; settings: read-out: FC
[28] = test system: Cellular tumor antigen p53 (Homo sapiens), P04637 [Y220C]; experiment: Activation of p53 Y220C mutant in human NUGC3 cells assessed as change in JUN mRNA level at 60 uM after 18 hrs by RT-PCR method relative to control; assay type: cell-based; in short: as §2
[29] = test system: Cellular tumor antigen p53 (Homo sapiens), P04637 [Y220C]; experiment: Activation of p53 Y220C mutant in human NUGC3 cells assessed as change in CDC25A mRNA level at 60 uM after 18 hrs by RT-PCR method relative to control; assay type: cell-based; in short: as §1

- fold change (FC) [1]: 3.1
- fold change (FC) [2]: 1
- fold change (FC) [3]: 0.6
- fold induction at 60 µM [4]: 0.7
- fold change (FC) [5]: 0.8
- solubility [6]: Insoluble
- fold change (FC) [7]: 1.1
- fold change (FC) [8]: 1
- fold induction at 60 µM [9]: 0.6
- fold induction at 60 µM [10]: 0.8
- fold induction at 60 µM [11]: 0.8
- fold change (FC) [12]: 1
- fold change (FC) [13]: 1.3
- fold change (FC) [14]: 1.4
- fold change (FC) [15]: 0.7
- fold change (FC) [16]: 5.4
- fold change (FC) [17]: 1.2
- fold change (FC) [18]: 1
- fold change (FC) [19]: 1.4
- fold induction at 60 µM [20]: 0.8
- fold induction at 60 µM [21]: 1.2
- fold change (FC) [22]: 1.4
- fold change (FC) [23]: 1.2
- fold change (FC) [24]: 1.9
- fold induction at 60 µM [25]: 1
- fold induction at 60 µM [26]: 0.6
- fold induction at 60 µM [27]: 0.8
- fold change (FC) [28]: 0.9
- fold change (FC) [29]: 0.6
Compound: CCNC(=O)c1c(O)c(I)c(-n2cccc2)c2sc(N(CC)CC)nc12
